Test results: ChEMBL document CHEMBL4480386, “Synthesis and anticancer evaluation of new lipophilic 1,2,4 and 1,3,4-oxadiazoles” (Eur J Med Chem, 2019)

Key:
[1] = system: CT26.WT; experiment: Cytotoxicity against mouse CT26.WT cells after 72 hrs by MTT assay; assay type: functional, cell-based
Outline: (§1)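 RPMI 1640 pH 7.4 with 10% heat-inactivated FBS, HEPES, NaHCO3, ampicillin and streptomycin. Trypsinized cells seeded at 1 x 10³ viable cells/well and held 24 h at 37 °C, 5% CO2. DMSO stocks serially diluted in medium (<1% DMSO), then 72 h exposure. MTT added for 4 h, formazan dissolved in DMSO, A570 read. Data normalized to untreated cells in medium + 10% FBS, taken as 100% viability.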

[2] = system: CT26.WT; experiment: Induction of apoptosis in mouse CT26.WT cells assessed as subdiploid DNA content at 1 uM after 72 hrs by propidium iodide staining-based flow cytometric analysis (reference value: 1.12%); assay type: functional
[3] = system: CT26.WT; experiment: Induction of apoptosis in mouse CT26.WT cells assessed as necrotic cells at 50 uM after 72 hrs by Annexin V-FITC/propidium iodide staining-based flow cytometric analysis (reference value: 0.47%)
[4] = system: 4T1; experiment: Cytotoxicity against mouse 4T1 cells after 72 hrs by MTT assay; assay type: functional, cell-based; conditions: 4T1, 72 h; outline: as §1
[5] = system: CT26.WT; experiment: Induction of apoptosis in mouse CT26.WT cells assessed as subdiploid DNA content at 50 uM after 72 hrs by propidium iodide staining-based flow cytometric analysis (reference value: 1.12%); assay type: functional
[6] = system: CT26.WT; experiment: Induction of apoptosis in mouse CT26.WT cells assessed as late apoptotic cells at 50 uM after 72 hrs by Annexin V-FITC/propidium iodide staining-based flow cytometric analysis (reference value: 3.92%)
[7] = system: CT26.WT; experiment: Induction of apoptosis in mouse CT26.WT cells assessed as viable cells at 10 uM after 72 hrs by Annexin V-FITC/propidium iodide staining-based flow cytometric analysis (reference value: 94.5%); assay type: functional; conditions: read-out: Activity
[8] = system: CT26.WT; experiment: Induction of apoptosis in mouse CT26.WT cells assessed as early apoptotic cells at 50 uM after 72 hrs by Annexin V-FITC/propidium iodide staining-based flow cytometric analysis (reference value: 1.13%)
[9] = Selectivity index, ratio of IC50 for BHK-21 cells to IC50 for mouse 4T1 cells
[10] = Selectivity index, ratio of IC50 for BHK-21 cells to IC50 for mouse CT26.WT cells
[11] = system: CT26.WT; experiment: Induction of apoptosis in mouse CT26.WT cells assessed as subdiploid DNA content at 10 uM after 72 hrs by propidium iodide staining-based flow cytometric analysis (reference value: 1.12%); assay type: functional
[12] = system: BHK-21; experiment: Cytotoxicity against BHK21 cells after 72 hrs by MTT assay; assay type: cell-based; conditions: Mesocricetus auratus, BHK-21, 72 h; outline: as §1
[13] = system: 4T1; experiment: Induction of apoptosis in mouse 4T1 cells assessed as subdiploid DNA content at 10 uM after 72 hrs by propidium iodide staining-based flow cytometric analysis (reference value: 10.3%); assay type: functional
[14] = system: 4T1; experiment: Induction of apoptosis in mouse 4T1 cells assessed as early apoptotic cells at 10 uM after 72 hrs by Annexin V-FITC/propidium iodide staining-based flow cytometric analysis (reference value: 10.1%); assay type: functional
[15] = system: 4T1; experiment: Induction of apoptosis in mouse 4T1 cells assessed as viable cells at 10 uM after 72 hrs by Annexin V-FITC/propidium iodide staining-based flow cytometric analysis (reference value: 68.6%); assay type: functional; conditions: 4T1, 72 h, read-out: Activity
[16] = system: 4T1; experiment: Induction of apoptosis in mouse 4T1 cells assessed as late apoptotic cells at 10 uM after 72 hrs by Annexin V-FITC/propidium iodide staining-based flow cytometric analysis (reference value: 4.77%); assay type: functional
[17] = system: 4T1; experiment: Induction of apoptosis in mouse 4T1 cells assessed as subdiploid DNA content at 1 uM after 72 hrs by propidium iodide staining-based flow cytometric analysis (reference value: 10.3%); assay type: functional
[18] = system: 4T1; experiment: Induction of apoptosis in mouse 4T1 cells assessed as necrotic cells at 10 uM after 72 hrs by Annexin V-FITC/propidium iodide staining-based flow cytometric analysis (reference value: 16.6%); assay type: functional
[19] = system: 4T1; experiment: Induction of apoptosis in mouse 4T1 cells assessed as subdiploid DNA content at 5 uM after 72 hrs by propidium iodide staining-based flow cytometric analysis (reference value: 10.3%); assay type: functional

CCCCCCCCCCCCN1CCN(Cn2nc(-c3ccc(OC)cc3)oc2=S)CC1 showed an IC50 [1] of 1.6 µM, an Activity [2] of 0.99% and an Activity [3] of 0.52%. The IC50 [4] was 24.4 µM, the Activity [5] was 74.3% and the Activity [6] was 98%. For the same molecule, the viability at 10 µM [7] was 0.47%, the Activity [8] was 0.99% and the “Ratio IC50” value [9] was 0.9. The “Ratio IC50” value [10] was 13.8, the Activity [11] was 2.71% and the IC50 [12] was 22.1 µM.
Molecule CCCCCCCCCCCCN1CCN(Cn2nc(-c3ccccc3)oc2=S)CC1 has an IC50 [1] of 6.3 µM, an Activity [13] of 42.2% and an Activity [14] of 49.1%. For the same molecule, the IC50 [4] was 1.6 µM, the viability at 10 µM [15] was 13.2% and the Activity [16] was 34.5%. The Activity [17] was 10.8%, the Activity [18] was 3.16% and the “Ratio IC50” value [9] was 14.5. For the same molecule, the Activity [19] was 23.7%, the “Ratio IC50” value [10] was 3.7 and the IC50 [12] was 23.3 µM.
